Measurements: ChEMBL document CHEMBL3352685, “Small-molecule inhibitors of 25-hydroxyvitamin D-24-hydroxylase (CYP24A1): synthesis and biological evaluation” (J Med Chem, 2014)

Legend:
[1] = biological target: T1, 1,25-dihydroxyvitamin D(3) 24-hydroxylase, mitochondrial (Homo sapiens, UniProt Q07973); test: Inhibition of human MBP-tagged CYP24A1 expressed in Escherichia coli using 1,25(OH)2D3 substrate in presence of bovine adrenodoxin, adrenodoxin reductase and NADPH incubated at 37 degC for 25 mins by HPLC method
T1 sequence (Q07973 whole entry): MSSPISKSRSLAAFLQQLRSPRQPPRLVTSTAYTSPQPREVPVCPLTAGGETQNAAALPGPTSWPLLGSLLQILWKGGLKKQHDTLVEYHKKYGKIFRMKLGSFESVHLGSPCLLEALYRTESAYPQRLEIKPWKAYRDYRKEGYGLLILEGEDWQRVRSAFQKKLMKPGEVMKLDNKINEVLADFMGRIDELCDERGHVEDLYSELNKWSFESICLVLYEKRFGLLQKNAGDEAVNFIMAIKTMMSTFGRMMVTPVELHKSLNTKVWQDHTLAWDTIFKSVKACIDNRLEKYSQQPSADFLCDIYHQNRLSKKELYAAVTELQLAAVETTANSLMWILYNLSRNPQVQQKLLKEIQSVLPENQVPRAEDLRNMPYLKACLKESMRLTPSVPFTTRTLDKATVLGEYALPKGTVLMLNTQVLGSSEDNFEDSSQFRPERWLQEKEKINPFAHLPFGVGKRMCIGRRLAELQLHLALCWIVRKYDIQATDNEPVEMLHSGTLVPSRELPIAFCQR

[2] = Cytotoxicity against human primary CLL cells; format: functional; details: read-out: LD50 (the source's name)
In short: (§1)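 Primary CLL cells or normal B-cells from peripheral blood, purified by negative selection (CD3 Dynabeads; >90% purity by flow cytometry). Cultured at 1x10⁶/ml in RPMI with 10% FCS, penicillin/streptomycin and 5 ng/ml IL-4, 37 °C, 5% CO2. Exposed to inhibitor (0–1x10⁻⁷ M) up to 48 h. Annexin V-FITC/PI flow cytometry; LD50 from sigmoidal dose-response; triplicate.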

[3] = biological target: T1, 1,25-dihydroxyvitamin D(3) 24-hydroxylase, mitochondrial; test: Inhibition of CYP24A1 in human primary CLL cells assessed as increase in VDR-regulated GADD45alpha mRNA expression at 0.05 to 0.10 uM in presence of 100 nM 1,25(OH)2D3 incubated for 24 hrs by quantitative RT-PCR method; format: cell-based
In short: (§2)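 Primary CLL lymphocytes, purified by negative selection with CD3 beads (>90% purity), cultured in RPMI with 10% FCS, penicillin/streptomycin and 5 ng/ml IL-4 at 37°C, 5% CO2. Inhibitor 0, 0.01, 0.05 or 0.1 µM for 24 h with or without calcitriol (10 or 100 nM). Total RNA reverse transcribed, SYBR Green real-time PCR, 35 cycles. Target mRNA expressed as ratio to RPS14 from crossing points. Duplicates.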

[4] = biological target: T1, 1,25-dihydroxyvitamin D(3) 24-hydroxylase, mitochondrial; test: Inhibition of CYP24A1 in human primary CLL cells assessed as increase in VDR-regulated CDKN1A mRNA expression at 0.05 to 0.10 uM in presence of 100 nM 1,25(OH)2D3 incubated for 24 hrs by quantitative RT-PCR method; format: cell-based; in short: as §2
[5] = biological target: T1, 1,25-dihydroxyvitamin D(3) 24-hydroxylase, mitochondrial; test: Inhibition of CYP24A1 in human primary CLL cells assessed as increase in VDR-regulated CDKN1A mRNA expression in presence of 100 nM calcitriol incubated for 24 hrs by quantitative RT-PCR method; format: cell-based; in short: as §2
[6] = Induction of apoptosis in human primary CLL cells after 48 hrs by Annexin V/propidium iodide staining based flow cytometry; format: functional; in short: as §1
[7] = Induction of apoptosis in normal human B cells after 48 hrs by Annexin V/propidium iodide staining based flow cytometry; format: cell-based, B cell; details: read-out: LD50; in short: as §1

| Structure (SMILES) | IC50 [1] [nM] | Ki [1] [nM] | also measured |
| --- | --- | --- | --- |
| COc1cc(/C=C/c2ccc(CCC(OS(C)(=O)=O)C(C)(C)C)cc2)cc(OC)c1 (configuration not stated) | 5400 | 380 | – |
| Nc1nc(F)nc2c1ncn2[C@@H]1O[C@H](CO)[C@@H](O)[C@@H]1O [FLUDARABINE] | – | – | CC50 [2]: 1100 nM |
| C=C1[C@H](O)CC(=C/C=C2\CCC[C@]3(C)[C@@H]([C@H](C)Cn4ccnc4)CC[C@@H]23)C[C@H]1O | – | 21 | – |
| COc1cc(/C=C/c2ccc(CCC(OS(=O)(=O)c3ccc(C)cc3)C(C)(C)C)cc2)cc(OC)c1 (configuration not stated) | 2900 | 210 | – |
| O=C(NCC(c1ccccc1)n1ccnc1)c1ccc(S(=O)(=O)Nc2ccccc2)cc1 (configuration not stated) | 1300 | 91 | – |
| COc1cc(/C=C/c2ccc(C(=O)NCC(c3ccccc3)n3ccnc3)cc2)cc(OC)c1OC (configuration not stated) | 140 | 9.7 | CC50 [2]: 3500 nM; inhibition (INH) [3]: Active; inhibition (INH) [4]: Active |
| COc1cc(/C=C/c2ccc(CCC(=O)C(C)(C)C)cc2)cc(OC)c1 | 2100 | 150 | – |
| CC(C)(C)C(CCc1ccc(/C=C/c2ccccc2)cc1)OS(C)(=O)=O (configuration not stated) | 5600 | 400 | – |
| C=C1/C(=C\C=C2/CCC[C@]3(C)[C@@H]([C@H](C)CCS(=N)(=O)c4ccccc4)CC[C@@H]23)C[C@@H](O)C[C@@H]1O (some centres not stated) | 6.5 | – | – |
| O=C(NCC(c1ccccc1)n1ccnc1)c1ccc(/C=C/c2ccccc2)cc1 (configuration not stated) | 400 | 28 | CC50 [2]: 27 nM |
| O=C(NCC(c1ccccc1)n1ccnc1)c1ccc(/C=C/c2ccc(F)cc2)cc1 (configuration not stated) | 260 | 19 | CC50 [2]: 15 nM |
| C=C1[C@H](O)CC(=C/C=C2\CCC[C@]3(C)[C@@H]([C@H](C)CCCNC4CC4)CC[C@@H]23)C[C@H]1O | – | 42 | – |
| COc1cc(/C=C/c2ccc(CCC(OC(=O)n3ccnc3)C(C)(C)C)cc2)cc(OC)c1 (configuration not stated) | 160 | 11 | – |
| Clc1cccc(C(c2ccc3[nH]cnc3c2)n2ccnc2)c1 (configuration not stated) [LIAROZOLE] | 2.3 | – | – |
| C=C1CC[C@H](O)C/C1=C/C=C1\CCC[C@]2(C)[C@@H]([C@H](C)CCCOS(=O)(=O)c3ccc(C)cc3)CC[C@@H]12 | – | 39 | – |
| COc1cc(/C=C/c2ccc(C(=O)NCC(c3ccccc3)n3ccnc3)cc2)cc(OC)c1 (configuration not stated) | 110 | 7.8 | CC50 [2]: 13 nM; inhibition (INH) [5]: Dose-dependent effect; inhibition (INH) [3]: Active; inhibition (INH) [4]: Active |
| C=C1/C(=C\C=C2/CCC[C@]3(C)[C@@H]([C@H](C)CCCC(C)(C)O)CC[C@@H]23)C[C@@H](O)C[C@@H]1O [CALCITRIOL] | – | – | LD50 [6]: 2.86 ×10⁻⁷ M; CC50 at 48 h [7]: 6510 nM |
| O=C(NCC(c1ccccc1)n1ccnc1)c1ccc(CCc2ccc(F)cc2)cc1 (configuration not stated) | 510 | 36 | – |
| CC(C)(C)C(=O)/C(=C/c1ccc(/C=C/c2ccccc2)cc1)n1ccnc1 | 180 | 13 | – |
| COc1ccc(/C=C/c2ccc(C(=O)NCC(c3ccccc3)n3ccnc3)cc2)cc1 (configuration not stated) | 340 | 24 | CC50 [2]: 3200 nM |
| CC(C)(C)C(=O)C(Cc1ccc(CCc2ccccc2)cc1)n1ccnc1 (configuration not stated) | 600 | 42 | – |
| C=C1/C(=C\C=C2/CCC[C@]3(C)C([C@H](C)C/C=C/S(=O)(=O)C(C)(C)C)=CC[C@@H]23)C[C@@H](O)C[C@@H]1O [LUNACALCIPOL] | 27 | – | – |
